Here are results for 6 compounds from ChEMBL document CHEMBL4043069, “Streptenols F-I Isolated from the Marine-Derived Streptomyces misionensis BAT-10-03-023” (2017).

Holding throughout (format): functional
One assay relates to HT-29. The experiment in a line: Cytotoxicity against human HT-29 cells assessed as inhibition of cell growth. In outline: (§1)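 Human tumour lines were used: A-549 lung carcinoma, MDA-MB-231 breast adenocarcinoma, HT-29 colorectal carcinoma and PSN1 pancreatic adenocarcinoma. The compounds were tested across doses. GI50, the concentration giving 50% growth inhibition, was derived from dose-response data by a literature procedure. Survival was estimated with the National Cancer Institute algorithm, and three dose-response parameters were calculated.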

A further assay concerns A549. In words: Cytotoxicity against human A549 cells assessed as inhibition of cell growth. Put shortly:
as §1

Another assay deals with MDA-MB-231. The experiment in a line: Cytotoxicity against human MDA-MB-231 cells assessed as inhibition of cell growth. In outline:
as §1

The next assay relates to PSN1. In words: Cytotoxicity against human PSN1 cells assessed as inhibition of cell growth. In outline: as §1

The structures appear in SMILES notation.

In the case of `C/C=C/CCC(=O)C[C@@H](O)CCO[C@]1(CC/C=C/C)C[C@@H](O)CCO1`, the GI50 with HT-29, in the assay on A549, with MDA-MB-231 and in the assay on PSN1 was 28 µM throughout.

For the compound `C/C=C/C=C/C(=O)C[C@H](CCO)OC`, the 50% growth inhibitory concentration (GI50) was 49 µM in the assay with HT-29, 50 µM in the assay on A549, 30 µM in the assay on MDA-MB-231 and 50 µM in the assay with PSN1.

With `C/C=C/CCC(=O)C[C@@H](O)CCO`, the 50% growth inhibitory concentration (GI50) with HT-29, in the assay with A549, in the assay with MDA-MB-231 and in the assay on PSN1 was 54 µM each time.

Consider `C/C=C/C=C/C(=O)CC(CCO)OCC[C@H](O)CC(=O)/C=C/C=C/C` (some centres undefined), for which the GI50 with HT-29, with A549, in the assay on MDA-MB-231 and in the assay with PSN1 was 29 µM throughout.

Regarding `C/C=C/C=C/C(=O)CC(CCO)OCC[C@H](O)CC(=O)CC/C=C/C` (some centres undefined), the concentration for 50% growth inhibition (GI50) with HT-29, in the assay with A549, in the assay with MDA-MB-231 and in the assay on PSN1 was 28 µM throughout.

Consider `C/C=C/C=C/C(=O)C[C@@H](O)CCO`, for which the GI50 in the assay with HT-29, in the assay with A549, with MDA-MB-231 and in the assay on PSN1 was 54 µM each time.

As a reminder, the GI50 is the concentration that inhibits growth by half.
